Assay results published in ChEMBL document CHEMBL3243961, “Synthesis and biological activity of 8-arylergolines” (1977).
Active and inactive are the calls of the source. No cut-off for these calls is given here.

Tests used:
Rattus norvegicus [1] = organism: Rattus norvegicus; test: Oxytocic activity in rat uterus smooth muscle up to 10 ug/ml; assay type: functional, tissue-based; details: Muscle tissue
[2] = molecular target: Serotonin (5-HT) receptor (Rattus norvegicus) (UniProt P35563+P35365+P32305+P31388+Q9JJ16+P28564+P30994+Q62758+P08909+P14842+P30940+P35364+P19327+P28565); test: Inhibition of 5-HT receptor in rat stomach fundus relative to methysergide; assay type: tissue-based
Rattus norvegicus [3] = test: Antidepressant activity in rat assessed as antimuricidal activity at 10 mg/kg, ip; assay type: functional, organism-based; set-up: dose 10 mg/kg
Procedure, shortened: (§1)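 Rats screened in an antimuricidal (mouse-killing) test, used as a possible indicator of antidepressant activity.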

[4] = molecular target: T1, Adrenergic receptor alpha (Rattus norvegicus) (UniProt P15823+P23944+P43140+P22086+P19328+P22909); test: Blockade of alpha-adrenoceptor in rat aorta assessed as rightward shift in norepinephrine dose response curve; assay type: tissue-based
Rattus norvegicus [5] = test: Decrease in prolactin level in rat serum at 1 mg, ip by radioimmunoassay; assay type: functional
Procedure, shortened: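 Rats received test compound ip at 1 mg per rat. Serum prolactin was then measured by radioimmunoassay, and the result was expressed as the percent drop in serum prolactin.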

Rattus norvegicus [6] = test: Antidepressant activity in rat assessed as antimuricidal activity at 20 mg/kg, ip; assay type: functional, organism-based; set-up: dose 20 mg/kg; procedure, shortened: as §1
[7] = molecular target: T1, Adrenergic receptor alpha (Rattus norvegicus); test: Blockade of alpha-adrenoceptor in rat aorta; assay type: tissue-based
Rattus norvegicus [8] = test: Antidepressant activity in rat assessed as antimuricidal activity at 5 mg/kg, ip; assay type: functional, organism-based; set-up: dose 5 mg/kg; procedure, shortened: as §1
Rattus norvegicus [9] = test: Antidepressant activity in rat assessed as antimuricidal activity at 0.625 mg/kg, ip; assay type: functional, organism-based; set-up: dose 0.625 mg/kg
Rattus norvegicus [10] = test: Decrease in prolactin level in rat serum at 10 ug, ip by radioimmunoassay; assay type: functional

For `Cc1ccc([C@@H]2C=C3c4cccc5[nH]cc(c45)C[C@H]3N(C)C2)cc1`, the Activity (Rattus norvegicus [1]) was “inactive”.

In the case of `CN1C[C@H](c2ccc3c(c2)OCO3)C=C2c3cccc4c3[C@@H](CN4)C[C@H]21`, the Activity (Rattus norvegicus [1]) is reported as “inactive”.

With `CN1C[C@@H](c2ccccc2)C=C2c3cccc4c3[C@@H](CN4)C[C@H]21` the Activity (Rattus norvegicus [1]) was “inactive”.

With `CN1C[C@H](c2ccc3c(c2)OCO3)C=C2c3cccc4[nH]cc(c34)C[C@H]21` the Activity (Rattus norvegicus [1]) was “inactive”, the 5-HT antagonist potency relative to methysergide [2] was 50% and the Activity (Rattus norvegicus [3]) was “Active”. For the same compound, the fold change (FC) [4] was 2 and the inhibition (Rattus norvegicus [5]) was “inactive”.

For `CN1C[C@@H](c2ccccc2)C=C2c3cccc4[nH]cc(c34)C[C@H]21.O=C(O)/C=C\C(=O)O`, the Activity (Rattus norvegicus [1]) was “inactive”, the 5-HT antagonist potency relative to methysergide [2] was 10% and the “inhibition (INH)” value (Rattus norvegicus [5]) was 88%. For the same compound, the Activity (Rattus norvegicus [6]) was “inactive” and the inhibition [7] was “Active”.

`COc1ccc([C@H]2C=C3c4cccc5c4[C@@H](CN5)C[C@H]3N(C)C2)cc1` was tested, and the Activity (Rattus norvegicus [1]) was “inactive”.

In the case of `CN1C[C@H](c2ccccc2)C=C2c3cccc4[nH]cc(c34)C[C@H]21.O=C(O)/C=C\C(=O)O`, the Activity (Rattus norvegicus [1]) is reported as “inactive”, the 5-HT antagonist potency relative to methysergide [2] is reported as 50% and the Activity (Rattus norvegicus [8]) is reported as “Active”. The fold change (FC) [4] was 2 and the “inhibition (INH)” value (Rattus norvegicus [5]) was 71%.

In the case of `CN1C[C@@H](c2ccc3c(c2)OCO3)C=C2c3cccc4c3[C@@H](CN4)C[C@H]21`, the Activity (Rattus norvegicus [1]) is reported as “inactive”.

With `CN1CCC=C2c3cccc4[nH]cc(c34)CC21` (racemic) the Activity (Rattus norvegicus [9]) was “Active”.

For `COc1ccc([C@@H]2C=C3c4cccc5c4[C@@H](CN5)C[C@H]3N(C)C2)cc1`, the Activity (Rattus norvegicus [1]) was “inactive”.

With `CN1CC(c2ccc(Cl)cc2)C=C2c3cccc4c3[C@@H](CN4)C[C@H]21` (stereo partly drawn) the Activity (Rattus norvegicus [1]) was “inactive”.

With `CN1C[C@H](c2ccccc2)C=C2c3cccc4c3[C@@H](CN4)C[C@H]21` the Activity (Rattus norvegicus [1]) was “inactive”.

For `COc1ccc([C@@H]2C=C3c4cccc5[nH]cc(c45)C[C@H]3N(C)C2)cc1.O=C(O)/C=C\C(=O)O`, the Activity (Rattus norvegicus [1]) was “inactive”, the 5-HT antagonist potency relative to methysergide [2] was 100% and the Activity (Rattus norvegicus [3]) was “Active”. For the same compound, the “inhibition (INH)” value (Rattus norvegicus [5]) was 81% and the inhibition [7] was “Active”.

In the case of `CN1CC(c2ccc(O)cc2)C=C2c3cccc4c3[C@@H](CN4)C[C@H]21` (stereo partly drawn), the Activity (Rattus norvegicus [1]) is reported as “inactive”.

`Cc1ccc([C@H]2C=C3c4cccc5c4[C@@H](CN5)C[C@H]3N(C)C2)cc1` was tested, and the Activity (Rattus norvegicus [1]) was “inactive”.

For `Cc1ccc([C@@H]2C=C3c4cccc5c4[C@@H](CN5)C[C@H]3N(C)C2)cc1`, the Activity (Rattus norvegicus [1]) was “inactive”.

In the case of `CC(C)[C@H]1C(=O)N2CCC[C@H]2[C@]2(O)O[C@](NC(=O)[C@@H]3C=C4c5cccc6[nH]cc(c56)C[C@H]4N(C)C3)(C(C)C)C(=O)N12` [ERGOCORNINE], the “inhibition (INH)” value (Rattus norvegicus [10]) is reported as 60%.
